Usually IC50 stands for the concentration that gives 50% inhibition. Read a high IC50 as a need for much substance. One may read the T/C as the result in the treated group divided by that in the control group, in per cent.

In one assay the test system is B16. Nature of the assay: Inhibition of murine B16 melanoma cell proliferation measured by the MTT assay. Type of assay: functional, cell-based. The settings on record: Mus musculus. The method, boiled down:
(§1)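 Murine L1210 leukemia and B16 melanoma cells were grown in RPMI 1640 with 10% fetal calf serum, 2 mM L-glutamine, penicillin/streptomycin and 10 mM HEPES (pH 7.4). Cells were exposed to nine serial drug dilutions in triplicate for about four doubling times (L1210 48 h, B16 96 h), then read by microculture tetrazolium (MTT) assay. IC50 is the concentration halving optical density versus untreated controls, averaged over ≥2 independent experiments.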
In general terms: Formazan colour is commonly taken as a measure of viable cells.

A further assay deals with L1210. Nature of the assay: Inhibition of murine L1210 leukemia cell proliferation measured by the MTT assay. The settings on record: Mus musculus. Type of assay: functional, cell-based. The method, boiled down: as §1
Assay [1] deals with Mus musculus. Nature of the assay: Long-term survivors among 14 mice infected with P388 leukemia, scored on day 60 at 320 mg/kg dose on day 1. It counts as functional. The method, boiled down: (§2)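 B6D2F1 mice in groups of 6–7 were inoculated ip on day 0 with 10^6 P388 cells. Dihydrochloride salts were dissolved in water and given iv on day 1 or on days 1, 5 and 9. Doses ranged from a low nontoxic dose to a toxic one. Long-term survivors were counted at day 60.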

Assay [2] deals with Mus musculus. The experiment in a line: Percent median survival time of mice injected with P388 leukemia, at a subcutaneous compound dose of 160 mg/kg. It counts as functional.
The species named for assay [3] is Mus musculus. Nature of the assay: Long-term survivors among 14 mice infected with B16 melanoma, scored on day 90 at optimal dose on days 1-9.
For assay [4], the system named is Mus musculus. Nature of the assay: Percent median survival time of mice injected with P388 leukemia, at a intravenous compound dose of 320 mg/kg.
Assay [5] relates to Mus musculus. Nature of the assay: Percent median survival time of mice injected with B16 melanoma, at a intraperitoneal compound dose of 20-40 mg/kg.
The subject of assay [6] is Mus musculus. The experiment in a line: Long-term survivors among 6 mice infected with P388 leukemia, scored on day 60 at 320 mg/kg dose. It counts as functional. Put shortly: as §2
Assay [7] deals with Mus musculus. The experiment in a line: Percent median survival time of mice intraperitoneally injected with P388 leukemia was determined from tested at 160 mg/kg at day1,5,9 dose to that of control. It counts as functional. The settings on record: route intraperitoneal. Put shortly:
(§3)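 P388 leukemia in B6D2F1 mice (groups of 6–7), 10^6 cells inoculated ip on day 0. Dihydrochloride salts were dissolved in water and given iv on day 1 or on days 1, 5, 9. Three doses were tested, then five if active. %T/C = median survival treated/control × 100, reported at the optimal dose (no toxic death, weight loss <20%), from one or two representative experiments.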

The test system of assay [8] is Mus musculus. The experiment in a line: Percent median survival time of mice intraperitoneally injected with P388 leukemia was determined from tested at 320 mg/kg at day1 dose to that of control. The conditions noted are these: route intraperitoneal. Type of assay: functional. Put shortly: as §3
Assay [9] relates to Mus musculus. The experiment in a line: Long-term survivors among 6 mice infected with P388 leukemia, scored on day 60 at 160 mg/kg dose. Type of assay: functional. Put shortly: as §2
Assay [10] relates to Mus musculus. The experiment in a line: Long-term survivors among 7 mice infected with B16 melanoma, scored on day 90 at 80 mg/kg dose.
For assay [11], the system named is Mus musculus. Nature of the assay: Percent median survival time of mice injected with B16 melanoma, at a intraperitoneal compound dose of 80 mg/kg.
The subject of assay [12] is Mus musculus. The experiment in a line: Long-term survivors among 6 mice infected with P388 leukemia, scored on day 60 at 5 mg/kg dose on day 1. Type of assay: functional. Put shortly:
as §2

The subject of assay [13] is Mus musculus. The experiment in a line: Long-term survivors among 6 mice infected with B16 melanoma, scored on day 90 at 102 mg/kg dose on day 1. It counts as functional.
For assay [14], the system named is Mus musculus. The experiment in a line: Percent median survival time of mice injected with P388 leukemia, at a subcutaneous compound dose of 5 mg/kg on day 1. Type of assay: functional.
Assay [15] deals with Mus musculus. Nature of the assay: Percent median survival time of mice injected with P388 leukemia, at a subcutaneous compound dose of 5 mg/kg on day 1, 5, 9. Type of assay: functional.
In assay [16] the test system is Mus musculus. Nature of the assay: Percent median survival time of mice injected with B16 melanoma, at a intraperitoneal compound dose of 20 mg/kg.
For assay [17], the system named is Mus musculus. The experiment in a line: Long-term survivors among 7 mice infected with B16 melanoma, scored on day 90 at 40 mg/kg dose on day 1. It counts as functional.
Assay [18] deals with Mus musculus. Nature of the assay: Long-term survivors among 7 mice infected with P388 leukemia, scored on day 60 at 40 mg/kg dose on day 1. It counts as functional. The method, boiled down: (§4)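 B6D2F1 mice in groups of 6–7 received 10^6 P388 cells ip on day 0. Dihydrochloride salts dissolved in water were injected iv on day 1 or on days 1, 5 and 9, at three doses and then five. Read-outs were % T/C (median survival treated/control × 100) and long-term survivors on day 60, both at the optimal dose (no toxic death, weight loss <20%).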

In assay [19] the test system is Mus musculus. Nature of the assay: Percent median survival time of mice injected with P388 leukemia, at a subcutaneous compound dose of 20 mg/kg. It counts as functional.
For assay [20], the system named is Mus musculus. The experiment in a line: Percent median survival time of mice injected with P388 leukemia, at a intravenous compound dose of 40 mg/kg.
For assay [21], the system named is Mus musculus. The experiment in a line: Percent median survival time of mice injected with B16 melanoma, at a intraperitoneal compound dose of 1.25 mg/kg.
In assay [22] the test system is Mus musculus. The experiment in a line: Long-term survivors among 7 mice infected with B16 melanoma, scored on day 90 at 240 mg/kg dose on day 1. It counts as functional.
Assay [23] relates to Mus musculus. Nature of the assay: Long-term survivors among 7 mice infected with P388 leukemia, scored on day 60 at 240 mg/kg dose on day 1. Type of assay: functional. The method, boiled down: as §4
Assay [24] deals with Mus musculus. The experiment in a line: Percent median survival time of mice injected with P388 leukemia, at a subcutaneous compound dose of 240 mg/kg. It counts as functional.
Assay [25] has as its system Mus musculus. Nature of the assay: Long-term survivors among 10 mice infected with P388 leukemia, scored on day 60 at 10 mg/kg dose. Type of assay: functional.
In assay [26] the test system is Mus musculus. The experiment in a line: Long-term survivors among 10 mice infected with P388 leukemia, scored on day 60 at 20 mg/kg dose. Type of assay: functional.
The subject of assay [27] is Mus musculus. The experiment in a line: Percent median survival time of mice injected with P388 leukemia, at a subcutaneous compound dose of 10 mg/kg. It counts as functional.
The test system of assay [28] is Mus musculus. Nature of the assay: Percent median survival time of mice injected with B16 melanoma, at a intraperitoneal compound dose of 2.5 mg/kg.

Turning to `Cc1c2ccnc(C(=O)NCCN(C)C)c2cc2c3cc(OC(=O)CC(C)(C)CC(=O)O)ccc3n(C)c12`, the concentration for half-maximal inhibition (IC50) in the assay on B16 is 3.7 nM; in the assay on L1210 it was 2.7 nM. Besides, the figures for the LTS in the assay with Mus musculus [1] and in the assay filed under Mus musculus [3] were 4 and 5, respectively. Also, the figures for the T/C in the assay on Mus musculus [2], in the assay on Mus musculus [4] and in the assay with Mus musculus [5] were 404%, greater than 600% and greater than 466%, respectively.
As for `Cc1c2ccnc(C(=O)NCCN(C)C)c2cc2c3cc(OP(=O)(O)OCc4ccccc4)ccc3n(C)c12`, the IC50 with B16 stood at 511 nM; with L1210 it was 4000 nM. The LTS in the assay on Mus musculus [6], in the assay with Mus musculus [9] and with Mus musculus [10] was 0 throughout. For the same molecule, the results for the T/C with Mus musculus [7], with Mus musculus [8] and with Mus musculus [11] were 111%, 142% and 144%, respectively.
Consider `Cc1c2ccnc(C(=O)NCCN(C)C)c2cc2c3cc(OC(=O)N4CCN(C(c5ccccc5)c5ccccc5)CC4)ccc3n(C)c12`, for which the half-inhibitory concentration (IC50) in the assay on B16 was 590 nM; with L1210, 164 nM. The LTS in the assay on Mus musculus [12] and with Mus musculus [13] was 0 each time. Also, the T/C in the assay on Mus musculus [14] was found to be 102%; in the assay on Mus musculus [15], 94%; with Mus musculus [16], 102%.
On to `Cc1c(OC(=O)CCCCC(=O)O)ccc2c1c1cc3c(C(=O)NCCN(C)C)nccc3c(C)c1n2C`, for which the IC50 turned out to be 6.4 nM in the assay on B16 and 24.7 nM in the assay on L1210. In addition, the LTS in the assay with Mus musculus [17] and with Mus musculus [18] was 0 each time. In addition, the T/C in the assay with Mus musculus [19] is reported as greater than 600%; with Mus musculus [20], 300%; in the assay on Mus musculus [21], 127%.
Regarding `Cc1c2ccnc(C(=O)NCCN(C)C)c2cc2c3cc(OC(=O)NCCCC(=O)O)ccc3n(C)c12`, the IC50 is 45.7 nM in the assay on B16 and 522 nM with L1210. Further, the LTS in the assay with Mus musculus [22] and with Mus musculus [23] was 0 each time. The T/C is given as 109% with Mus musculus [2], 111% in the assay on Mus musculus [24] and 139% in the assay on Mus musculus [11].
Regarding `COc1cccc2c1C(=O)c1c(O)c3c(c(O)c1C2=O)C[C@@](O)(C(=O)CO)C[C@@H]3O[C@H]1C[C@H](N)[C@H](O)[C@H](C)O1` [DOXORUBICIN], the half-maximal inhibitory concentration (IC50) worked out at 7.6 nM in the assay with B16 and 34.3 nM in the assay with L1210. Further, the LTS with Mus musculus [25] is 4; in the assay on Mus musculus [26], 2. Besides, the T/C in the assay with Mus musculus [27] was 332%; in the assay with Mus musculus [19], 258%; with Mus musculus [28], 456%.

For the origin of these results see ChEMBL document CHEMBL1132144, “Synthesis of 9-O-substituted derivatives of 9-hydroxy-5, 6-dimethyl-6H-pyrido[4,3-b]carbazole-1-carboxylic acid (2-(dimethylamino)ethyl)amide and their 10- and 11-methyl analogues with improved antitumor activity” (J Med Chem, 1999).
